Converted amounts (≈) assume the structure as drawn. The source made the active and inactive calls. No cut-off for these calls is given here.
What was measured:
[1] = tested on: Mast/stem cell growth factor receptor Kit (Homo sapiens), P10721 [T670I]; assay: Inhibition of […] cKIT T670I mutant in human GIST-5R cells assessed as cell growth inhibition after 72 hrs by cell titer-glo assay; format: cell-based
[2] = target: T1, Mast/stem cell growth factor receptor Kit (Homo sapiens, UniProt P10721); assay: Inhibition of wild type cKIT autophosphorylation at Y823 in human GIST-T1 cells at 100 nM after 1 hr by Western blot analysis; format: cell-based
T1 sequence (P10721 whole entry): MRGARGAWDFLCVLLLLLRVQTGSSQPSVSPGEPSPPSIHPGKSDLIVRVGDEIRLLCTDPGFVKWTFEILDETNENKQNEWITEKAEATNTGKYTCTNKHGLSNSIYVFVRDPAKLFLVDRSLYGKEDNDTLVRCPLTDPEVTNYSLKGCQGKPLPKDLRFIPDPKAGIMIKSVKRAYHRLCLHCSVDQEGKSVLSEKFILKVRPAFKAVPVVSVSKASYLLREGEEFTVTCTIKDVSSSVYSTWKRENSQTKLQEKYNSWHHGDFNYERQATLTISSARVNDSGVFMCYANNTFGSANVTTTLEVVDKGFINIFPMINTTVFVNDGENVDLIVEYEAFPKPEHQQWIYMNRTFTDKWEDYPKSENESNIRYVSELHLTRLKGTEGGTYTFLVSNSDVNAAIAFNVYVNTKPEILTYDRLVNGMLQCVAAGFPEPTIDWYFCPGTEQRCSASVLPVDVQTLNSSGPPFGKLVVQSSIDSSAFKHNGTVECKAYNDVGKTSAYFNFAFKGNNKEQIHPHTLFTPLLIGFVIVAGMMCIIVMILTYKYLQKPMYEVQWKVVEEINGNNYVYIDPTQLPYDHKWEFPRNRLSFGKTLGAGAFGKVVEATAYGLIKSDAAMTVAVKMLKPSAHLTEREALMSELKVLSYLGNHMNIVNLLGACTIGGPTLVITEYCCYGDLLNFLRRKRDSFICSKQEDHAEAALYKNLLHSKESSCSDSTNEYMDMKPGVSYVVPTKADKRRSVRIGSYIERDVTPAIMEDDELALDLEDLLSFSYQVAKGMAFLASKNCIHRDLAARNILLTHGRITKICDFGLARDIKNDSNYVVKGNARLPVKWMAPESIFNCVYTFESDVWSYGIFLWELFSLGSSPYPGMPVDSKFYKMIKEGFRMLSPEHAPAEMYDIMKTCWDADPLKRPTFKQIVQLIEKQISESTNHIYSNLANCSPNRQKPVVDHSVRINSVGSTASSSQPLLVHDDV
In short: (§1)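 GIST-T1 or GIST-5R cells in DMEM with 10% FBS were treated with serially diluted compound for 1 h. Cells were then lysed and analysed by western blotting.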

[3] = target: T1, Mast/stem cell growth factor receptor Kit; assay: Ratio of imatinib IC50 to compound IC50 for TEL-fused cKIT (unknown origin) expressed in mouse BA/F3 cells; format: cell-based
Homo sapiens = organism: Homo sapiens; assay: Induction of apoptosis in human GIST5R cells assessed as increase in cleaved PARP levels after 24 hrs by Western blot analysis; format: functional, cell-based
In short: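 GIST-T1 or GIST-5R cells in DMEM with 10% FBS were exposed to serially diluted compound for 24 h. Apoptosis was assessed by western blot with PARP and GAPDH antibodies.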

[4] = target: Mast/stem cell growth factor receptor Kit (Homo sapiens, UniProt P10721, T670I); assay: Inhibition of cKIT T670I mutant autophosphorylation at Y719 in human GIST-5R cells at 0.1 to 3 uM after 1 hr by Western blot analysis; format: cell-based; in short: as §1
[5] = target: Receptor-type tyrosine-protein kinase FLT3 (Homo sapiens) (UniProt P36888); assay: Inhibition of partial length human FLT3 expressed in bacterial expression system assessed as activity remaining at 1 uM by kinome scan assay
[6] = target: Cyclin-dependent kinase-like 2 (Homo sapiens) (UniProt Q92772); assay: Inhibition of partial length human CDKL2 expressed in bacterial expression system assessed as activity remaining at 1 uM by kinome scan assay
[7] = target: Serine/threonine-protein kinase 10 (Homo sapiens) (UniProt O94804); assay: Inhibition of partial length human LOK expressed in bacterial expression system assessed as activity remaining at 1 uM by kinome scan assay
[8] = tested on: Mast/stem cell growth factor receptor Kit (Homo sapiens), P10721 [V654A]; assay: Inhibition of TEL-fused cKIT V654A mutant (unknown origin) expressed in mouse BA/F3 cells assessed as cell growth inhibition after 72 hrs by cell titer-glo assay; format: cell-based
Sequence of Mast/stem cell growth factor receptor Kit (Homo sapiens), P10721 [V654A] (P10721 whole entry V654A, the tested form may be a part): as the sequence (P10721 whole entry) above, with V654A counted along it
In short: (§2)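 Cells seeded at 3000 per well and exposed to serial compound dilutions for 72 h. Viability read by CellTiter-Glo luminescence and normalised to DMSO controls; mean of three independent measurements. BaF3 lines kept IL-3-free in RPMI 1640/10% FBS after retroviral transduction and puromycin selection. GIST lines grown in DMEM/10% FBS.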

[9] = target: T1, Mast/stem cell growth factor receptor Kit; assay: Inhibition of TEL-fused cKIT (unknown origin) expressed in mouse BA/F3 cells assessed as cell growth inhibition after 72 hrs by cell titer-glo assay; format: cell-based
[10] = Apparent clearance in Sprague-Dawley rat at 1 mg/kg, iv measured up to 8 hrs post dosing; format: ADME, organism-based; conditions: in vivo, read-out: CL(app) (converted)
In short: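 Male Sprague-Dawley rats, 8 weeks old, fasted overnight; iv dosing from a 1 mg/mL solution in 5% DMSO/40% PEG400/55% saline. Jugular-vein blood (~0.2 mL, heparinised) taken at 1, 5, 15, 30 min and 1, 2, 4, 6, 8 h; plasma held at -80 °C until analysis; n=3.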

[11] = target: Macrophage colony-stimulating factor 1 receptor (Homo sapiens) (UniProt P07333); assay: Inhibition of partial length human CSF1R expressed in bacterial expression system assessed as activity remaining at 1 uM by kinome scan assay
Sequence of Macrophage colony-stimulating factor 1 receptor (Homo sapiens) (P07333 whole entry, the tested form may be a part): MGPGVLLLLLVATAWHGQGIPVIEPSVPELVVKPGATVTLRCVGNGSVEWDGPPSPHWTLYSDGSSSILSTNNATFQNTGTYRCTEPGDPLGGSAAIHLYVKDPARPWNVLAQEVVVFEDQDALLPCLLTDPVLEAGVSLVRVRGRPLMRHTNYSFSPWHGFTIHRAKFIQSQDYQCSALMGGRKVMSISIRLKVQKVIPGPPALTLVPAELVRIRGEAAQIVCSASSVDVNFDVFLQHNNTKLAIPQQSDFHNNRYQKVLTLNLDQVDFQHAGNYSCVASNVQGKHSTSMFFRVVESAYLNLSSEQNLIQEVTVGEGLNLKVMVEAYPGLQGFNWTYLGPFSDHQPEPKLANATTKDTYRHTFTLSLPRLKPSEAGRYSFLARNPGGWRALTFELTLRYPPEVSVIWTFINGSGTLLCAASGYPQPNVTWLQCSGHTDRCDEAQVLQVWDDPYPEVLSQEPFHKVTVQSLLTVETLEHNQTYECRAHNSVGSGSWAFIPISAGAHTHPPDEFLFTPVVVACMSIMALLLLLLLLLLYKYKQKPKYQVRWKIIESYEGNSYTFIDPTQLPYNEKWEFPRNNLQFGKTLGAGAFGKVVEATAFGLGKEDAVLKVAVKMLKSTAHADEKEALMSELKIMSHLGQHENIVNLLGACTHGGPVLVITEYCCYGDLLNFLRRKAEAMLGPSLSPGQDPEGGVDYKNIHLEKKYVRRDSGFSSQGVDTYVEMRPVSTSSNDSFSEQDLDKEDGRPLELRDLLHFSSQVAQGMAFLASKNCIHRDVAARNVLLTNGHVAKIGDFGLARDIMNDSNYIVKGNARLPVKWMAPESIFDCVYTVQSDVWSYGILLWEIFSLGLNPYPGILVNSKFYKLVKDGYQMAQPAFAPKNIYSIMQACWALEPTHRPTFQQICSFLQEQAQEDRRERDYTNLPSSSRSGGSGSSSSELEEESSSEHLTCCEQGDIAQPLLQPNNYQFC

[12] = tested on: Mast/stem cell growth factor receptor Kit (Homo sapiens), P10721 [N822K]; assay: Inhibition of TEL-fused cKIT N822K mutant (unknown origin) expressed in mouse BA/F3 cells assessed as cell growth inhibition after 72 hrs by cell titer-glo assay; format: cell-based; in short: as §2
Sequence of Mast/stem cell growth factor receptor Kit (Homo sapiens), P10721 [N822K] (P10721 whole entry N822K, the tested form may be a part): as the sequence (P10721 whole entry) above, with N822K counted along it

[13] = target: T1, Mast/stem cell growth factor receptor Kit; assay: Inhibition of wild type cKIT in human GIST-T1 cells assessed as downregulation of ERK phosphorylation at T202//204 after 1 hr by Western blot analysis; format: cell-based
In short: (§3)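 GIST-T1 cells in DMEM with 10% FBS were exposed to serially diluted compound for 1 h, then lysed. Lysates were analysed by western blot with phospho-specific antibodies against AKT (Ser473), ERK1/2 (Thr202/Tyr204) and S6 ribosomal protein (Ser235/236), each alongside its total protein.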

BaF3 [14] = assay: Antitumor activity against TEL-fused cKIT T670I mutant expressing mouse BA/F3 cells allografted in nu/nu mouse assessed as tumor growth inhibition at 50 mg/kg/day, ip administered daily for 10 days; format: functional; conditions: 240 h, read-out: TGI
In short: (§4)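 Female nu/nu mice, 5 weeks old at purchase, given 1 million BaF3-TEL-cKIT-T670I cells in PBS/Matrigel 1:1 subcutaneously on the right flank. At tumour volume 200–400 mm3, randomised into groups of 7 and dosed IP daily for 10 days (25, 50, 100 mg/kg/d or vehicle: 0.5% methylcellulose/0.4% Tween80 in water). Tumour volume (W2×L/2) and body weight recorded daily.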

[15] = target: Epithelial discoidin domain-containing receptor 1 (Homo sapiens) (UniProt Q08345); assay: Inhibition of partial length human DDR1 expressed in bacterial expression system assessed as activity remaining at 1 uM by kinome scan assay
[16] = target: T1, Mast/stem cell growth factor receptor Kit; assay: Inhibition of wild type cKIT in human GIST-T1 cells assessed as cell growth inhibition after 72 hrs by cell titer-glo assay; format: cell-based
In short: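 GIST-T1 cells (cKIT wt) grown in DMEM with 10% FBS and 1% penicillin/streptomycin at 37 °C, 5% CO2. Viability read by CellTiter-Glo luminescence and normalized to DMSO controls. GI50 taken from the mean of three independent measurements.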

[17] = tested on: Mast/stem cell growth factor receptor Kit (Homo sapiens), P10721 [V559D,V654A]; assay: Inhibition of TEL-fused cKIT V559D/V654A double mutant (unknown origin) expressed in mouse BA/F3 cells assessed as cell growth inhibition after 72 hrs by cell titer-glo assay; format: cell-based; in short: as §2
[18] = target: T1, Mast/stem cell growth factor receptor Kit; assay: Ratio of sunitinib IC50 to compound IC50 for TEL-fused cKIT (unknown origin) expressed in mouse BA/F3 cells; format: cell-based
[19] = Solubility of the compound in pure water; format: physicochemical
In short: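 Solubility measured in PBS pH 7.4 and in pure water, reported as µg/mL.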

[20] = target: T1, Mast/stem cell growth factor receptor Kit; assay: Inhibition of wild type cKIT autophosphorylation at Y703 in human GIST-T1 cells at 100 nM after 1 hr by Western blot analysis; format: cell-based; in short: as §1
[21] = target: T1, Mast/stem cell growth factor receptor Kit; assay: Inhibition of wild type cKIT in human GIST-T1 cells assessed as downregulation of AKT phosphorylation at S473 after 1 hr by Western blot analysis; format: cell-based; in short: as §3
BaF3 [22] = assay: Antitumor activity against TEL-fused cKIT T670I mutant expressing mouse BA/F3 cells allografted in nu/nu mouse assessed as tumor growth inhibition at 100 mg/kg/day, ip administered daily for 10 days; format: functional; conditions: 240 h, read-out: TGI; in short: as §4
[23] = target: Vascular endothelial growth factor receptor 3 (Homo sapiens) (UniProt P35916); assay: Inhibition of TEL-fused partial length human FLT4 expressed in mouse BA/F3 cells after 72 hrs by cell titer-glo assay; format: cell-based; in short: as §2
[24] = tested on: Mast/stem cell growth factor receptor Kit (Homo sapiens), P10721 [T670I]; assay: Ratio of Imatinib IC50 to compound IC50 for cKIT T670I mutant in human in GIST-5R cells; format: cell-based

Sequence of Mast/stem cell growth factor receptor Kit (Homo sapiens), P10721 [T670I] (P10721 whole entry T670I): as the sequence (P10721 whole entry) above, with T670I counted along it

With `CCC(=O)NCC1CCN(c2ccc(NC(=O)Nc3cccc(Oc4ccnc5cc(OC)c(OC)cc45)c3)cc2C(F)(F)F)CC1` the GI50 [1] was 26 nM, the inhibition [2] was “Active” and the Ratio IC50 [3] was 10. The Activity (Homo sapiens) was “Dose-dependent effect”, the EC50 [4] was under 100 nM and the Activity [5] was 0.85%. It also gave an Activity [6] of 0%, an Activity [7] of 0.35% and a GI50 [8] of 320 nM. For the same compound, the GI50 [9] was 57 nM, the clearance [10] was 46 mL/min/kg and the Activity [11] was 0.05%. The GI50 [12] was 40 nM, the EC50 [13] was under 100 nM and the inhibition in vivo at 50 mg/kg/day (BaF3 [14]) was 37.1%. For the same compound, the Activity [15] was under 1%, the GI50 [16] was 4 nM and the GI50 [17] was 360 nM. The Ratio IC50 [18] was 2, the solubility [19] was 78 µM (≈ 50.8 µg/mL) and the inhibition [20] was “Active”. It also gave an EC50 [21] of under 100 nM, an inhibition in vivo at 100 mg/kg/day (BaF3 [22]) of 47.7% and a GI50 [23] of 240 nM. For the same compound, the Ratio IC50 [24] was 300.

Source: ChEMBL document CHEMBL4428071 (J Med Chem, 2016)
